Laboratory results taken from article PMC2755535 (Archives of toxicology, 2009).

Tests used:
[1] = tested on: total SOD; assay: Total SOD activity in liver and uterus; format: in vivo, female Sprague-Dawley rats; details: Figure 4
[2] = tested on: Catalase; assay: Catalase activity in liver and uterus; format: in vivo, female Sprague-Dawley rats; details: Figure 5
Outline: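 Female Sprague-Dawley rats were gavaged once daily, 5 days/week for 21 days, with test compound at 5.0 mg/kg in corn oil (2 mL/kg) or with vehicle. A positive control peroxisome proliferator was given at 7.5 mg/kg/day in water/methylcellulose. H2O2 was added to liver or uterus homogenate in potassium phosphate buffer (pH 7.8), and H2O2 loss at 240 nm was followed for 2 min. Results are milli-k units/mg Lowry protein, compared by ANOVA with Dunnett's test.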

[3] = tested on: GPx-1; assay: GPx-1 activity; format: in vivo, female Sprague-Dawley rats; details: Figure 6
Outline: (§1)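 Rats were dosed orally for 21 days (5 days/week) with test compound at 5.0 mg/kg/day in corn oil, with vehicle, or with a positive control. Liver and uterus homogenates were assayed in a coupled glutathione reductase/NADPH system, reading NADPH decrease at 340 nm. H2O2 was the substrate for GPx-1 and cumene hydroperoxide for total GPx. Results are milliunits/mg Lowry protein, analysed by ANOVA and Dunnett's test (p<0.05).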

[4] = tested on: Manganese superoxide dismutase (MnSOD); assay: MnSOD activity in liver and uterus; format: in vivo, female Sprague-Dawley rats; details: Figure 4; for MnSOD activity in the liver, change versus control: ciprofibrate p = 0.07
[5] = tested on: reduced to oxidized glutathione; assay: Total and oxidized glutathione; format: in vivo, female Sprague-Dawley rats; details: data not shown
Outline: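 Female Sprague-Dawley rats were gavaged for 21 days (5 days/week) with test compound at 5.0 mg/kg in corn oil (n=9), vehicle (n=9), or a reference peroxisome proliferator at 7.5 mg/kg/day (n=8), then killed by CO2. Liver and uterus aliquots were homogenized immediately in 5% 5-sulfosalicylic acid. Total and oxidized glutathione were measured by enzymatic recycling, and the GSH:GSSG ratio was derived.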

[6] = tested on: copper zinc superoxide dismutase (CuZnSOD); assay: CuZnSOD activity in liver and uterus; format: in vivo, female Sprague-Dawley rats; details: Figure 4
[7] = tested on: Total GPx; assay: Total GPx activity; format: in vivo, female Sprague-Dawley rats; details: Figure 6
Outline: as §1

[8] = tested on: Thiobarbituric acid reactive substances (TBARS); assay: TBARS in whole liver homogenate; format: in vivo, female Sprague-Dawley rats; details: data not shown
Outline: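 Female Sprague-Dawley rats were gavaged once daily, 5 days/week for 21 days. Groups: test compound at 5.0 mg/kg in corn oil (2 mL/kg, n=9), corn-oil vehicle (n=9), or a reference peroxisome proliferator at 7.5 mg/kg/day in water/methylcellulose (n=8). Euthanasia was 3 days (1 day for the reference agent) after the last dose. TBARS were measured fluorometrically in whole liver homogenate.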

[9] = tested on: peroxisomal acyl Co-A oxidase (AOX); assay: Peroxisomal acyl Co-A oxidase activity in liver homogenates; format: in vivo, female Sprague-Dawley rats; details: for AOX activity in liver, change versus control (significance): Figure 3; for Increase of peroxisomal AOX activity in liver compared to control: oral 21 days, N-EtFOSE increase p = 0.35
[10] = format: in vivo, female Sprague-Dawley rats; details: oral 21 days, N-EtFOSE 5.0 mg/kg or ciprofibrate 7.5 mg/kg/day
[11] = Histopathological evaluation of H&E stained liver and uterus sections; format: in vivo, female Sprague-Dawley rats
[12] = rat, in vivo; cited from earlier work
[13] = sheep, in vivo; cited from earlier work
[14] = human blood; ref Kärrman et al., 2006b; cited from earlier work
[15] = sheep; ref Vitayavirasuk and Bowen, 1999; cited from earlier work
[16] = Levels of N-EtFOSE and metabolites in liver and serum; format: in vivo, female Sprague-Dawley rats; details: for %TD in Serum (× 10^-3) / %TD in Serum: assuming serum volume of 4.86 mL/100 mg; for Liver: serum ratio: N-EtFOSE-treated female rats, mean
[17] = rat, in vivo; cited from earlier work; remark: listed apart in the source
[18] = percentage of the total N-EtFOSE dose
[19] = percentage of the total N-EtFOSE dose, recovery adjusted

Row | Compound | Total SOD activity in the liver, change versus control [1] | Total SOD activity in the uterus, change versus control [1] | Catalase activity in the liver, change versus control [2] | Catalase activity in the uterus, change versus control [2] | GPx-1 activity in the liver, change versus control [3] | GPx-1 activity in the uterus, change versus control [3] | MnSOD activity in the liver, change versus control [4] | MnSOD activity in the uterus, change versus control [4] | GSH:GSSG ratio in the liver [5] | GSH:GSSG ratio in the uterus [5] | CuZnSOD activity in the liver, change versus control [6] | CuZnSOD activity in the uterus, change versus control [6] | Total GPx activity in the liver, change versus control [7] | Total GPx activity in the uterus, change versus control [7] | TBARS in the liver [8] | AOX activity in liver, change versus control (significance) [9] | Increase of peroxisomal AOX activity in liver compared to control [9] | %TD in Serum (× 10^-3) [16, 18] | %TD in Liver [16, 19] | Liver: serum ratio [16] | also measured
1 | CC(C)(Oc1ccc(C2CC2(Cl)Cl)cc1)C(=O)O (stereo not shown) [Ciprofibrate, reference compound] | not significant effect | did not significantly alter | not significantly altered | did not alter | significantly decreased | decreased only in the liver | tended to be increased | significantly decreased | Neither N-EtFOSE nor ciprofibrate had an effect | Neither N-EtFOSE nor ciprofibrate had an effect | not significant effect | increased | significantly decreased | significantly decreased | Neither N-EtFOSE nor ciprofibrate had an effect | significant increase | 300 fold |  |  |  | Survival and clinical signs of toxicity [10]: no clinical findings; Organ weight, Kidney ([10]; mean ± SD): 1.69 ± 0.05 g; Organ weight, Liver ([10]; mean ± SD): 13 ± 0.97 g; Organ weight, Spleen ([10]; mean ± SD): 0.58 ± 0.04 g; Organ weight, Uterus ([10]; mean ± SD): 0.31 ± 0.06 g; Ratio of Organ Weight to Body Weight, Liver ([10]; mean ± SD): 5.9 ± 0.3 %; Ratio of Organ Weight to Body Weight, Spleen ([10]; mean ± SD): 2.5 ± 0.2 % (× 10^-3); Histopathological evaluation of H&E stained liver and uterus slices ([11]; oral 21 days, data not shown): did not reveal pathological changes
2 | NS(=O)(=O)C(F)(F)C(F)(F)C(F)(F)C(F)(F)C(F)(F)C(F)(F)C(F)(F)C(F)(F)F [FOSA, perfluorooctanesulfonamide] |  |  |  |  |  |  |  |  |  |  |  |  |  |  |  |  |  | 25.3 ± 6.1 (× 10^-3) %TD (× 10^-3) | 0.29 ± 0.06 %TD |  | half-life [12]: approximately 100 hours; elimination phase half-life [13]: 63.4 h; mean plasma-to-whole blood ratio [14]: 0.2; plasma-to-whole blood ratio [15]: 0.04; Kp at 3 days after the last dose ([16]; female, Sprague-Dawley, rat, in vivo): 10.1
3 | O=S(=O)(NCCO)C(F)(F)C(F)(F)C(F)(F)C(F)(F)C(F)(F)C(F)(F)C(F)(F)C(F)(F)F [FOSE, perfluorooctanesulfonamidoethanol] |  |  |  |  |  |  |  |  |  |  |  |  |  |  |  |  |  | 0.07 ± 0.03 (× 10^-3) %TD (× 10^-3) |  | 6.4 | %TD in Liver (× 10^-3) [16, 19]: 0.58 ± 0.35 (× 10^-3) %TD (× 10^-3)
4 | CCN(CC(=O)O)S(=O)(=O)C(F)(F)C(F)(F)C(F)(F)C(F)(F)C(F)(F)C(F)(F)C(F)(F)C(F)(F)F [N-EtFOSAA, N-ethyl perfluorooctanesulfonamidoacetate] |  |  |  |  |  |  |  |  |  |  |  |  |  |  |  |  |  |  | 0.43 ± 0.13 %TD | 1.3 | %TD in Serum [16, 18]: 0.38 ± 0.17 %TD
5 | CCN(CCO)S(=O)(=O)C(F)(F)C(F)(F)C(F)(F)C(F)(F)C(F)(F)C(F)(F)C(F)(F)C(F)(F)F [N-EtFOSE, N-Ethyl perfluorooctanesulfonamidoethanol] | significantly increased | significantly increased | not significantly altered | significantly increased | No significant change | no effect | significantly increased | only exception | Neither N-EtFOSE nor ciprofibrate had an effect | Neither N-EtFOSE nor ciprofibrate had an effect | significantly increased | significantly increased | No significant change | significant decrease | Neither N-EtFOSE nor ciprofibrate had an effect | did not reach statistical significance | 16 fold | 0.42 ± 0.20 (× 10^-3) (n=5) %TD (× 10^-3) |  |  | Uncorrected N-EtFOSE level in the liver ([16]; rat, in vivo): c Corrected N-EtFOSE levels in the liver are not reported because of the poor recovery rate (2.5±1%); uncorrected N-EtFOSE levels group were low, with 4.6 ± 4.7 ppb in N-EtFOSE-treated animals and 7.8 ± 1.3 ppb in control animals.; Survival and clinical signs of toxicity [10]: no clinical findings; Ratio of Organ Weight to Body Weight, Kidney ([10]; mean ± SD): 6.8 ± 0.4%; Ratio of Organ Weight to Body Weight, Spleen ([10]; mean ± SD): 2.7 ± 0.2 % (× 10^-3); Ratio of Organ Weight to Body Weight, Uterus ([10]; mean ± SD): 1.6 ± 0.3%; Doses causing a reduced body weight gain in pregnant rats [17]: > 5 mg/kg body weight/day; Histopathological evaluation of H&E stained liver and uterus slices ([11]; rat, in vivo, po): did not reveal pathological changes
6 | O=S(=O)(O)C(F)(F)C(F)(F)C(F)(F)C(F)(F)C(F)(F)C(F)(F)C(F)(F)C(F)(F)F [PFOS, perfluorooctane sulfonic acid] |  |  |  |  |  |  |  |  |  |  |  |  |  |  |  |  |  |  | 6.23 ± 0.95 %TD | 2.3 | %TD in Serum [16, 18]: 3.86 ± 0.86 %TD; Share of the total N-EtFOSE dose in the serum and liver ([16]; serum plus liver): approximately 9.5±1.2%
